The source made the active and inactive calls. No cut-off for these calls is given here.
How the values were obtained:
[1] = molecular target: T1, Peroxisome proliferator-activated receptor gamma (Homo sapiens) (UniProt P37231); assay: Potency index, ratio of UHC1 IC50 to compound IC50 for displacement of fluormone PPAR green tracer ligand from recombinant GST-tagged PPARgamma ligand binding domain (unknown origin) incubated for 4 hrs by competitive fluorescence polarization binding assay
T1 sequence (whole entry): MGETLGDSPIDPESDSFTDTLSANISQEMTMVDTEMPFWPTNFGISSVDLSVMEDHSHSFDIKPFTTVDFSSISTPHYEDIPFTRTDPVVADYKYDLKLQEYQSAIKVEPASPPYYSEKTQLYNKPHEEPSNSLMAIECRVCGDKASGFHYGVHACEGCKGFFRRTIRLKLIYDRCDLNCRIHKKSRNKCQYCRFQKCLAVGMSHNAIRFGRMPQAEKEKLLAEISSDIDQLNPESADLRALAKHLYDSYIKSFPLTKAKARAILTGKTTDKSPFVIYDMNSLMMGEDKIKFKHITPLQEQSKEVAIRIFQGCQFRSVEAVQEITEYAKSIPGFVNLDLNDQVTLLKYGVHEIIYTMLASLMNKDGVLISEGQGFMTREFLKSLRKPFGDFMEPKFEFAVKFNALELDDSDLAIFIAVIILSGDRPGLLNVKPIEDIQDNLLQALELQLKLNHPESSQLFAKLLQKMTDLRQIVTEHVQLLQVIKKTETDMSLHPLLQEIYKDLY

[2] = molecular target: T2, Peroxisome proliferator-activated receptor gamma (Homo sapiens, UniProt P37231); assay: Displacement of fluormone PPAR green tracer ligand from recombinant GST-tagged PPARgamma ligand binding domain (unknown origin) incubated for 4 hrs by competitive fluorescence polarization binding assay
T2 sequence (P37231 whole entry): T1 sequence (whole entry)

[3] = molecular target: T3, PPARgamma2 (peroxisome proliferator-activated receptor gamma) (Homo sapiens, UniProt P37231); assay: Transactivation activity at human PPARgamma2 cotransfected with PPRE X3-TK-luc in human HEK293 cells incubated for 24 hrs by luciferase reporter gene assay relative to rosiglitazone; assay type: cell-based
T3 sequence (P37231 whole entry): T1 sequence (whole entry)
Summary of the method: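 HEK-293 cells grown in DMEM with 4.5 g/liter glucose and 10% bovine calf serum at 37°C, 5% CO₂. Co-transfected with human PPARγ2 plasmid and PPRE X3-TK-luc, then left 16 h. Compounds at 100 to 0.001 μM (10-fold steps), 0.1% DMSO final, for 24 h. Lysate luciferase read by luminescence.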

[4] = molecular target: T4, Peroxisome proliferator-activated receptor gamma (Mus musculus) (UniProt P37238); assay: Partial agonist activity at PPARgamma in mouse 3T3-L1 cells assessed as decrease in PPARgamma S273 phosphorylation by measuring upregulation of adiponectin mRNA expression at 10 uM by qRT-PCR analysis; assay type: cell-based
T4 sequence (whole entry): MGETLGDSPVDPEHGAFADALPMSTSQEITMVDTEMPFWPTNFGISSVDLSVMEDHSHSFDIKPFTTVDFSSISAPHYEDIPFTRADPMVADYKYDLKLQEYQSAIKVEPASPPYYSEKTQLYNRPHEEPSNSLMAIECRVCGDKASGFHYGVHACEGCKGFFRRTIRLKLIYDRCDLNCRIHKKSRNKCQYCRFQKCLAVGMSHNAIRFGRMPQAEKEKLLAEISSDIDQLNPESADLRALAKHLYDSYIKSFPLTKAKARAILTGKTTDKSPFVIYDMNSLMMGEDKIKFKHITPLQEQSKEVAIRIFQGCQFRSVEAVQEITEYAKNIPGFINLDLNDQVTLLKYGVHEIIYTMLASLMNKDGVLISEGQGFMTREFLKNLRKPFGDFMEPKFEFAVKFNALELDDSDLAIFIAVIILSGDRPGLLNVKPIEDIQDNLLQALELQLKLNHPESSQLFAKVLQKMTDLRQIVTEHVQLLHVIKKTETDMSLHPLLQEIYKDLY

[5] = molecular target: T4, Peroxisome proliferator-activated receptor gamma (Mus musculus); assay: Partial agonist activity at PPARgamma in mouse 3T3-L1 cells assessed as decrease in PPARgamma S273 phosphorylation by measuring upregulation of adipsin mRNA expression at 10 uM by qRT-PCR analysis; assay type: cell-based
[6] = molecular target: T4, Peroxisome proliferator-activated receptor gamma (Mus musculus); assay: Partial agonist activity at PPARgamma in mouse 3T3L1 cells assessed as decrease in PPARgamma S273 phosphorylation by measuring upregulation of Car3 mRNA expression at 10 uM by qRT-PCR analysis; assay type: cell-based
[7] = molecular target: T5, Peroxisome proliferator-activated receptor gamma (Mus musculus, UniProt P37238); assay: Induction of PPARgamma-mediated adipogenesis in mouse 3T3L1 cells assessed as upregulation of FABP4 mRNA expression at 10 uM by qRT-PCR analysis; assay type: cell-based
T5 sequence (P37238 whole entry): T4 sequence (whole entry)
Summary of the method: (§1)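 Confluent 3T3-L1 cells were differentiated in 10% FBS/DMEM with 0.5 mmol/L IBMX, 1 μmol/L dexamethasone and 10 μg/mL insulin plus compounds (10 μM) for 48 h, then 10 μg/mL insulin alone for another 48 h. RNA was extracted and analyzed by qRT-PCR (35 cycles). Relative mRNA was calculated by ΔΔCt normalized to TBP.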

[8] = molecular target: T5, Peroxisome proliferator-activated receptor gamma; assay: Induction of PPARgamma-mediated adipogenesis in mouse 3T3L1 cells assessed as upregulation of Glut4 mRNA expression at 10 uM by qRT-PCR analysis; assay type: cell-based; summary of the method: as §1
[9] = molecular target: T5, Peroxisome proliferator-activated receptor gamma; assay: Induction of PPARgamma-mediated adipogenesis in mouse 3T3L1 cells assessed as upregulation of LPL mRNA expression at 10 uM by qRT-PCR analysis; assay type: cell-based; summary of the method: as §1
[10] = molecular target: T4, Peroxisome proliferator-activated receptor gamma (Mus musculus); assay: Partial agonist activity at PPARgamma in mouse 3T3-L1 cells assessed as decrease in PPARgamma S273 phosphorylation at 10 uM preincubated for 24 hrs followed by TNFalpha stimulation for 3 hrs by Western blotting analysis
[11] = molecular target: T5, Peroxisome proliferator-activated receptor gamma; assay: Induction of PPARgamma-mediated adipogenesis in mouse 3T3L1 cells assessed as increase in cell differentiation at 10 uM compound treatment renewed every 2 days and measured on day 7 by Oil-red O staining based assay; settings: 48 h
Summary of the method: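 3T3-L1 cells were induced with DMEM/10% FBS containing 1 μg/ml insulin, 1 μM dexamethasone and 0.5 mM IBMX plus compounds (10 μM) for 48 h. They were then kept in maintenance DMEM/10% FBS with compounds, with medium renewed every 2 days. At day 7 cells were fixed in 4% formaldehyde for 30 min and stained with 0.3% Oil Red O for 1 h at 37 °C. Lipid droplets were viewed by microscopy; DMSO 0.1% final.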

In the case of `COc1cc(CNC(=O)c2ccc3c(c2)c(C)c(C)n3Cc2ccc(-c3ccccc3C(=O)O)cc2)ccc1O`, the Ratio IC50 [1] is reported as > 30, the IC50 [2] is reported as 17 nM and the Ki [2] is reported as 13 nM. The Emax at 24 h [3] was 15%, the Activity [4] was “Active” and the Activity [5] was “Active”. For the same compound, the Activity [6] was “Active”, the Activity [7] was “Active” and the Activity [8] was “Active”. The Activity [9] was “Active” and the inhibition [10] was “Active”.
`Cc1c(C)n(Cc2ccc(-c3ccccc3C(=O)O)cc2)c2ccc(C(=O)NCCc3ccc(O)cc3)cc12` gave an IC50 [2] of 48 nM, a Ki [2] of 38 nM and an Emax at 24 h [3] of 31%.
With `Cc1c(C)n(Cc2ccc(-c3ccccc3C(=O)O)cc2)c2ccc(C(=O)NCc3ccc(S(N)(=O)=O)cc3)cc12` the IC50 [2] was 312 nM, the Ki [2] was 244 nM and the Emax at 24 h [3] was 0%.
Work on `Cc1c(C)n(Cc2ccc(-c3ccccc3C(=O)O)cc2)c2ccc(C(=O)NCc3cccnc3)cc12` yielded an IC50 [2] of 536 nM, a Ki [2] of 440 nM and an Emax at 24 h [3] of 45%. For the same compound, the inhibition [10] was “Active”.
For `Cc1c(C)n(Cc2ccc(-c3ccccc3C(=O)O)cc2)c2ccc(C(=O)NCc3ccccn3)cc12`, the IC50 [2] was 34 nM, the Ki [2] was 27 nM and the Emax at 24 h [3] was 15%.
Work on `COc1cc(CNC(=O)c2ccc3c(c2)c(C)c(C)n3Cc2cccc(C(F)(F)F)c2)ccc1O` yielded an IC50 [2] of 10 nM and an Emax at 24 h [3] of 46%.
`Cc1c(C)n(Cc2ccc(-c3ccccc3C(=O)O)cc2)c2ccc(C(=O)NCc3ccc4c(c3)OCO4)cc12` gave an IC50 [2] of 15 nM, a Ki [2] of 12 nM and an Emax at 24 h [3] of 36%.
Compound `Cc1c(C)n(Cc2cccc(C(F)(F)F)c2)c2ccc(C(=O)N[C@@H](Cc3ccc(O)cc3)C(=O)O)cc12` has an IC50 [2] of 346 nM, a Ki [2] of 270 nM and an Emax at 24 h [3] of 44%.
`Cc1c(C)n(Cc2ccc(-c3ccccc3C(=O)O)cc2)c2ccc(C(=O)NCc3cccc(OCC(=O)O)c3)cc12` was tested, and the IC50 [2] was 66 nM, the Ki [2] was 52 nM and the Emax at 24 h [3] was 56%.
With `Cc1c(C)n(Cc2cccc(C(F)(F)F)c2)c2ccc(C(=O)NCc3ccc4c(c3)OCO4)cc12` the IC50 [2] was 16 nM and the Emax at 24 h [3] was 32%.
With `Cc1c(C)n(Cc2ccc(-c3ccccc3C(=O)O)cc2)c2ccc(C(=O)NCC3CCNCC3)cc12` the IC50 [2] was 12100 nM, the Ki [2] was 9460 nM and the Emax at 24 h [3] was 11%.
In the case of `COc1ccc(OC)c(CNC(=O)c2ccc3c(c2)c(C)c(C)n3Cc2cccc(C(F)(F)F)c2)c1`, the IC50 [2] is reported as 48 nM, the Ki [2] is reported as 38 nM and the Emax at 24 h [3] is reported as 27%.
In the case of `Cc1c(C)n(Cc2cccc(C(F)(F)F)c2)c2ccc(C(=O)NCc3ccccn3)cc12`, the IC50 [2] is reported as 185 nM, the Ki [2] is reported as 144 nM and the Emax at 24 h [3] is reported as 59%.
With `Cc1c(C)n(Cc2ccc(-c3ccccc3C(=O)O)cc2)c2ccc(C(=O)O)cc12` the IC50 [2] was 4870 nM, the Ki [2] was 3800 nM and the Emax at 24 h [3] was 16%.
For `CN(CCOc1ccc(CC2SC(=O)NC2=O)cc1)c1ccccn1` (configuration not stated) [ROSIGLITAZONE], the Activity [11] was “Active”, the Activity [7] was “Active” and the Activity [8] was “Active”. The Activity [9] was “Active” and the inhibition [10] was “Active”.
Compound `Cc1c(C)n(Cc2ccc(-c3ccccc3C(=O)O)cc2)c2ccc(C(=O)NC3CCNCC3)cc12` has an IC50 [2] of 41300 nM, a Ki [2] of 32200 nM and an Emax at 24 h [3] of 17%.
